# An excerpt weighted towards active compounds, which were near 2.6% of everything screened.
# SENP6 block = SENP6 protease inhibition. Q9GZR1. Recombinant SENP6 catalytic domain, aminoluciferin luminescence. inhibition, % at 10 µM. 1.8% of 330,000 active;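 active = inhibition above about 50% at the single tested dose, limit read from the data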
# Target sequence (Q9GZR1 628-1112 limits assumed): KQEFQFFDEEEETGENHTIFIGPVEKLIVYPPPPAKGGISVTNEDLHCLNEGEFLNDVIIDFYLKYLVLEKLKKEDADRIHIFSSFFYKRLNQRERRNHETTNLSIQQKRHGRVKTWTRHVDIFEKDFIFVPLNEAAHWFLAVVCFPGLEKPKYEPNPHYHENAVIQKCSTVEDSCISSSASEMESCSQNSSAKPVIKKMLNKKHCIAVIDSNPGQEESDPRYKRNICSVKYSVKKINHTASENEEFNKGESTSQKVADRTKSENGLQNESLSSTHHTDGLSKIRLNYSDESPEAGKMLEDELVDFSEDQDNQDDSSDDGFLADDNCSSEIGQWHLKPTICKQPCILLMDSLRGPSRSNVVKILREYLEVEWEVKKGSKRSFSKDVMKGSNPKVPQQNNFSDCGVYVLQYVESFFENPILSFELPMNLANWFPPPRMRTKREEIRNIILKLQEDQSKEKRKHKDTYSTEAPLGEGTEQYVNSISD
# Platelet DG rel = modulates dense granule release in human platelets | human platelet-rich plasma, SFLLRN dense granule ATP release, luminescence | inhibition, %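 (compounds screened at 7.5 µM in platelet-rich plasma)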 | 0.22% of 300,000 active;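 active = mean replicate score, as percent of positive control, at or above 50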
# SENP8 block-1 = SENP8 protease inhibition | Q96LD8 | purified SENP8, Z-RLRGG-aminoluciferin cleavage, luminescence | inhibition, % at 10 µM | 1.2% of 330,000 active; in the data active = inhibition above about 50%
# SENP7 block = SENP7 protease inhibition. Q9BQF6. recombinant SENP7, Z-RLRGG-aminoluciferin luminescence, 40 min. inhibition, % at 5 µM. 1.5% of 330,000 active;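 active = inhibition above about 50% at the single test dose, limit read from the data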
# SENP1 inh = blocks the human SENP1 SUMO protease catalytic domain | Q9P0U3 | recombinant SENP1 catalytic domain, CyPet-SUMO1-YPet FRET cleavage | inhibition, % at 10 µM | 0.21% of 360,000 active | AID 624204;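 active = inhibition at least 30% at 10 µM, raw YFP signal under a set limit, fluorescence ratio 0.5 to 1.5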
#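 Compound: 10 µM single point, 0.5% DMSO; Test system: hSENP1 catalytic domain, recombinant; Timing: 50 min reaction at room temperature; Technique: FRET, CFP and YFP emission; Control set: no-enzyme wells low, DMSO-plus-enzyme wells high control.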
# SENP8 block-2 = inhibitors of human SENP8 protease; Q96LD8; recombinant SENP8, Nedd8 substrate fluorescence; inhibition, % at 20 µM; 0.64% of 360,000 active; AID 602440; in the data active = inhibition mostly above about 40%, no sharp cut-off; inactive = mostly below about 27%
# SENP8 inh conf = SENP8 (human) inhibition, single concentration confirmation; shares compounds with SENP8 block-2; 15% of 1,400 active; inhibition, % at 25 µM; purified SENP8, Nedd8-AMC/pro-Nedd8 cleavage fluorescence, 30 min; in the data active = inhibition mostly above about 39%, no sharp cut-off; inactive = mostly below about 34%
# Numbers stand for hits; – = inactive; ? = inconclusive; · = no result shown.
SMILES,SENP6 block,Platelet DG rel,SENP8 block-1,SENP7 block,SENP1 inh,SENP8 block-2,SENP8 inh conf
CC(=O)/C(=N/Nc1ccc([N+](=O)[O-])cc1)N1CCCc2ccccc21,–,–,–,–,–,46.7,–
Cc1[nH]cnc1CN1CCc2c(c3ccccc3n2C)C1=O,–,–,–,–,–,84,76
CC1CC(=O)N(c2ccc(NCCc3ccccc3)c([N+](=O)[O-])c2)C1=O (stereo not given),–,–,–,–,–,–,·
COCCCNc1nc2c(-c3ccc(Cl)cc3)nnn2c2ccccc12,–,–,–,–,–,–,·
CN(C(=S)Nc1ccc(Oc2ccccc2)cc1)c1ccc(O)cc1,·,–,·,·,–,46,–
O=C1Nc2ccccc2C1=O,–,–,–,–,–,44.1,–
CN(N=O)c1ccc(C=C2C=Cc3ccccc32)cc1,·,·,·,·,–,50.7,–
Cc1ccccc1C(=O)N1CCN(c2ccc([N+](=O)[O-])c(NCc3ccco3)c2)CC1,–,–,–,–,–,53.4,–
CCOCCCNC(=O)C1CCCN(S(=O)(=O)CC)C1 (stereo not given),–,–,–,–,–,46,–
CCOc1ccc(/C=N/Nc2cc(C)nc(N3CCOCC3)n2)cc1,–,–,–,–,–,–,·
Cc1cccc(N2C(=O)Cc3ccccc3C2=O)c1,–,–,–,–,–,82,–
Cc1c(C(=O)N(C)C)sc(NC(=O)c2cc([N+](=O)[O-])cc([N+](=O)[O-])c2)c1C#N,–,–,–,–,–,44,–
CN(C)C1(CN=Cc2cc(Cl)cc([N+](=O)[O-])c2O)CCCCC1,–,–,–,–,–,40.3,–
COc1ccc(S(=O)(=O)N2CCC(C(=O)N3CCN(c4ccccc4OC)CC3)CC2)cc1,–,–,–,–,–,43,–
O=C(CSCc1cccc(F)c1)N1CCN(c2ccccc2)CC1,–,–,–,–,–,–,·
Cc1cc(Nc2ccccc2)c2c([N+](=O)[O-])cc(C)c(C)c2n1,–,–,–,–,–,45.2,–
Cc1nccn1CCN(C)Cc1cn(Cc2ccccc2)nc1-c1ccc2c(c1)OCO2,–,–,–,–,–,–,·
CCN(CC)S(=O)(=O)c1ccc(NCC2COc3ccccc3O2)c([N+](=O)[O-])c1 (stereo not given),–,–,–,–,–,46.9,–
Cc1ccc(N2C(=O)Cc3ccccc3C2=O)cc1,–,–,–,–,–,69,55
Nc1nnc(-c2cccc([N+](=O)[O-])c2)o1,–,–,–,–,–,–,·
CCOP(=O)(OCC)C(Nc1cc(Cl)cc(Cl)c1)c1cccc(O)c1 (stereo not given),–,–,–,–,–,–,·
Cc1ccc(C(=O)N2CCN(c3ccc([N+](=O)[O-])c(NCc4ccco4)c3)CC2)cc1,–,?,–,–,–,48.0,–
CCOc1cc(C2NC(=O)NC(O)(C(F)(F)F)C2C(=O)c2ccc(Cl)cc2)ccc1O (stereo not given),–,–,–,–,–,–,·
COc1cc(O)c2c(=O)cc(-c3ccccc3)oc2c1,–,–,–,–,–,53.2,–
COc1ccccc1-c1ccc2c(c1)O[C@@H](CN(C)C(=O)Nc1cccc(F)c1)[C@H](C)CN([C@H](C)CO)S2(=O)=O,·,·,·,·,–,–,·
Cc1cc(=O)oc2cc(NS(=O)(=O)c3ccccc3)ccc12,–,–,–,–,–,–,·
CC(C)(C)OC(=O)CNC(=O)c1[nH]cnc1C(=O)Nc1ccc(CNC(=O)OC(C)(C)C)cc1,–,–,–,–,–,–,·
COc1ccc(C)cc1S(=O)(=O)Nc1cc2c3c(c1)CC(=O)N3CCC2,–,–,–,–,–,–,·
CCOC(=O)C1C(=O)CC(C)(O)C(C(=O)OCC)C1c1ccc([N+](=O)[O-])cc1 (stereo not given),–,–,–,–,–,45.6,–

# Screening results as filed in PubChem BioAssay.
